In ChEMBL document CHEMBL1143073, “Benzoic acid derivatives, acetophenones, and anti-inflammatory constituents from Melicope semecarpifolia” (J Nat Prod, 2008) one finds IC50, Activity and inhibition data, which are given here for 14 compounds.

≈ marks a conversion by molar mass, not a printed value. Calls of active or inactive are those of the source. The calls are words filed in the database; no cut-off is given here.

Assay [1] is described as follows: Antiinflammatory activity in human neutrophils assessed as inhibition of fMet-Leu-Phe/Cytochalasin B-induced superoxide anion generation. Format: functional, cell-based. To be noted: Neutrophil. The procedure, abridged: (§1)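 Neutrophils isolated from venous blood of healthy adult volunteers (20–28 years) by dextran sedimentation, Ficoll Hypaque centrifugation and hypotonic erythrocyte lysis, >98% viable, held in Ca2+-free HBSS pH 7.4 at 4 °C. Cells given 0.5 mg/mL ferricytochrome c and 1 mM Ca2+, 37 °C 2 min, drug 5 min, cytochalasin B 1 µg/mL 3 min, then fMLP 100 nM 10 min. SOD-inhibitable (100 U/mL) reduction at 550 nm; n = 4.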

Assay [2] in a line: Antiinflammatory activity in human neutrophils assessed as inhibition of fMet-Leu-Phe/Cytochalasin B-induced elastase release. It is filed as functional, cell-based. To be noted: Neutrophil. The procedure, abridged:
(§2)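 Human volunteer neutrophils (6 × 10^5/mL) prepared by dextran sedimentation, Ficoll Hypaque gradient and hypotonic lysis, kept in Ca2+-free HBSS pH 7.4 at 4 °C. Elastase substrate MeO-Suc-Ala-Ala-Pro-Val-p-nitroanilide 100 µM added; cells equilibrated 2 min at 37 °C, drug 5 min, then fMLP 100 nM/cytochalasin B 0.5 µg/mL stimulation. Absorbance at 405 nm monitored continuously; n = 4.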

Assay [3] deals with Neutrophil. The experiment in a line: Antiinflammatory activity in human neutrophils assessed as inhibition of elastase release at 10 ug/mL. Format: functional, cell-based. The method in brief: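 Neutrophils from venous blood of healthy adult volunteers, isolated by dextran sedimentation, Ficoll Hypaque centrifugation and hypotonic erythrocyte lysis, kept in Ca2+-free HBSS pH 7.4 at 4 °C. Cells (6 × 10^5/mL) with MeO-Suc-Ala-Ala-Pro-Val-p-nitroanilide (100 µM), 2 min at 37 °C, drug 5 min, then fMLP (100 nM)/cytochalasin B (0.5 µg/mL). A405 monitored continuously. Percent inhibition, mean ± SEM, n = 4.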

In assay [4] the test system is Neutrophil. Kind of assay: Antiinflammatory activity in human neutrophils assessed as inhibition of superoxide anion generation at 10 ug/mL. Format: functional, cell-based. The procedure, abridged: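 Healthy-volunteer neutrophils (dextran/Ficoll isolation, Ca2+-free HBSS pH 7.4) supplemented with 0.5 mg/mL ferricytochrome c and 1 mM Ca2+. Equilibrated 2 min at 37 °C, drug 5 min, cytochalasin B 1 µg/mL 3 min, then fMLP 100 nM 10 min. SOD-inhibitable ferricytochrome c reduction read at 550 nm with stirring, difference ± SOD (100 U/mL). Percent inhibition, n = 4.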

Assay [5] in a line: Antiinflammatory activity in human neutrophils assessed as inhibition of fMet-Leu-Phe/Cytochalasin B-induced elastase release at 10 ug/mL. It is filed as functional, cell-based. To be noted: Neutrophil. The procedure, abridged:
as §2

The nature of assay [6]: Antiinflammatory activity in human neutrophils assessed as inhibition of fMet-Leu-Phe/Cytochalasin B-induced superoxide anion generation at 10 ug/mL. It is filed as functional. The conditions noted are these: Neutrophil. The method in brief: as §1

Turning to `CC(C)=CCC/C(C)=C/COc1cc(O)c(C(=O)CO)c(O)c1`, the concentration for half-maximal inhibition (IC50) (commonly the concentration that gives 50% inhibition) in assay [1] was determined as 3.75 µg/mL; in assay [2], 0.91 µg/mL (≈ 2.84 µM). In the case of `CC(=O)c1c(O)cc(O)cc1OC/C=C(\C)CCC=C(C)C`, the result in the assay on Neutrophil [3] and in the assay on Neutrophil [4] was Active. In the case of `CC(=O)c1c(O)cc(OC/C=C(\C)CCC=C(C)C)c(C(=O)O)c1O`, the results for the IC50 in assay [1] and in assay [2] were 6.62 µg/mL and 5.79 µg/mL (≈ 16.6 µM), respectively. The matching figures for `CC(C)=CCC/C(C)=C/COc1cc(O)cc(O)c1C(=O)CO`: 0.73 µg/mL and 0.6 µg/mL (≈ 1.87 µM). Turning to `CC(=O)c1c(OC/C=C(\C)CCC=C(C)C)cc(O)c(C(=O)O)c1O`, the IC50 in assay [1] was 8.02 µg/mL. Further, in assay [5], the inhibition (in general, the relative decrease from the control value, in per cent) at 10 µg/mL was found to be 46.1%. Turning to `CC[C@H](CC[C@@H](C)[C@H]1CC[C@H]2[C@@H]3C(=O)C=C4C[C@@H](O)CC[C@]4(C)[C@H]3CC[C@]12C)C(C)C`, the inhibition at 10 µg/mL in assay [5] was found to be 7.48%; in assay [6], 22.6%. Take `COc1cc(O)c2c(=O)c(OC)c(-c3ccc(O)cc3)oc2c1` [KUMATAKENIN]: the IC50 is 1.2 µg/mL in assay [1] and 0.7 µg/mL (≈ 2.23 µM) in assay [2]. The matching figures for `COc1cc(O)c2c(=O)c(OC)c(-c3ccc(O)c(OC)c3)oc2c1` [PACHYPODOL]: 1 µg/mL and 0.99 µg/mL (≈ 2.88 µM).

As to `O=S(=O)(F)Cc1ccccc1` [PHENYLMETHYLSULFONYLFLUORIDE], the IC50 in assay [5] came out at 35.7 µM. As to `COc1cc(O)c2c(=O)c(OC)c(-c3ccc(OC)c(OC)c3)oc2c1` [RETUSIN], the values for the half-maximal inhibitory concentration (IC50) in assay [1] and in assay [2] were 1.43 µg/mL and 1.69 µg/mL (≈ 4.72 µM), respectively. `CC(=O)c1c(O)cc(OC/C=C(\C)CCC=C(C)C)c2c1OC(C)(C)[C@H](O)C2`: the results for the inhibition at 10 µg/mL in assay [5] and in assay [6] were 28.7% and 30.6%, respectively.

As for `CC(=O)c1c(O)cc(OC/C=C(\C)CCC=C(C)C)c2c1OC(C)(C)C=C2`, the values for the inhibition at 10 µg/mL in assay [5] and in assay [6] were 27.4% and 21.4%, respectively. The matching figures for `CC(=O)c1c(O)cc(OC/C=C(\C)CCC=C(C)C)c2c1OC(C)(CCC=C(C)C)C=C2` (stereo unspecified): 26.6% and 23.2%.

As to `c1ccc2c(c1)[I+]c1ccccc1-2` [DIPHENYLENEIODONIUM], the IC50 in assay [1] was 0.52 µM.
